Screening data (PubChem BioAssay)
SUMO1-SIM PPI – alters human SUMO1 binding to SIM partners | inhibition, % at 20 µM | actives 0.33% (n = 360,000) | SUMO1 binding to a labelled peptide, TR-FRET, 1 h; in the data active = inhibition above about 37%
Rpn11 inh – Rpn11 (human) deubiquitinase inhibition. inhibition, % at 20 µM. actives 0.59% (n = 360,000). human 26S proteasome, Ub4-pepOG fluorescence polarization; 20S core pre-blocked with epoxomicin. O00487;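 active = inhibition at 20 µM, scaled to each plate's controls, above about 33%, limit read from the data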
DNMT1 inh – blocks human DNA methyltransferase DNMT1. inhibition (reported as % activation of signal), % at 10 µM. DNMT1 molecular beacon, Hinp1I cleavage, fluorescence. AID 588458. P26358. actives 0.83% (n = 360,000); in the data active = inhibition above about 50%
Scp1 inh – blocks human Scp-1 phosphatase activity | AID 493091 | inhibition, % at 20 µM | actives 0.88% (n = 340,000) | Recombinant Scp1, phosphopeptide, malachite green phosphate absorbance | Q9GZU7;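 active = inhibition above about 50% at 20 µM, limit read from the data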;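 note: plate controls were DMSO wells with enzyme for no effect and wells lacking enzyme for full effect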
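Test system: SCP-1 catalytic domain; Buffer or medium: Acidic Tris acetate buffer with magnesium and detergent; Also added: Phosphorylated 17-residue peptide substrate; Compound: single 20 µM dose, 1% DMSO; Schedule: enzyme reaction 45 min at room temperature, colour 5 min, stabilisation 30 min; Signal: Phosphate-binding colour reagent, absorbance read at 630 nm.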
STEP inh – inhibitors of human striatal-enriched phosphatase STEP; actives 0.25% (n = 360,000); P54829; recombinant STEP, OMFP fluorogenic substrate, fluorescence; inhibition, % at 20 µM;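 active = inhibition at 20 µM, scaled per plate between control wells, above about 37%, limit read from the data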;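 note: 0% = DMSO with enzyme and substrate and 100% = substrate only without enzyme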
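Measure: Control-normalized % inhibition with plate pattern correction | Test system: STEP phosphatase, cell-free reaction | Medium: pH 6.0 Bis-Tris with DTT and Tween 20 | Technique: Fluorescence, 480/540 nm | Times: Reaction 20 min, ambient temperature | Doses: Single compound dose of 20 µM, 1% DMSO final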
LMPTP block – blocks human LMPTP phosphatase; P24666; recombinant LMPTP-A, OMFP fluorogenic substrate, fluorescence intensity; inhibition, % at 20 µM; actives 0.22% (n = 360,000); AID 651560;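 active = compounds that cut the enzyme signal by at least half of the control window in the single-dose screen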;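 note: plate controls were DMSO wells with enzyme plus substrate for no effect and substrate without enzyme for full effect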
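Material: LMPTP-A; amount: 0.625 nM enzyme; doses: single 20 µM dose; times: reaction 50 min, room temperature, dark; technique: fluorescence intensity of OMFP turnover product; benchmarks: no-enzyme and uninhibited controls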
Beacon interf DR – beacon fluorescence artifact, dose response counter-screen. shares compounds with DNMT1 inh. molecular beacon fluorescence, spectral interference counter-screen. IC50, µM. 200 tested, under 10 active. AID 602382; call rule not given here
DNMT1 confirm – DNMT1 inhibition confirmation, single concentration; shares compounds with DNMT1 inh; DNMT1 molecular beacon HinP1I cleavage, fluorescence; inhibition, % at 10 µM; actives 8% (n = 2,300);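 active = average inhibition of at least 30% in the single-concentration confirmation test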
DNMT1 interf – beacon fluorescence artifact counter-screen | shares compounds with DNMT1 inh | activation (fluorescence interference), % at 10 µM | DNMT1 molecular beacon spectral interference counterscreen, fluorescence 485/520 | AID 602387 | actives 1% (n = 2,300);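 active = activation of at least 30% at 10 µM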;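 note: DNMT1 catalytic domain with a HinP1I cleavage step and a FAM/dabcyl DNA beacon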
Starred values were filed as active, the others as inactive; nt = no result given. Hits are enriched below; roughly 2.3% of the tested compounds scored in any of these assays.

SMILES | SUMO1-SIM PPI | Rpn11 inh | DNMT1 inh | Scp1 inh | STEP inh | LMPTP block | DNMT1 confirm | DNMT1 interf | others
CN(C)C1CCCCC=CC(=O)NC1 (centres undefined) | 3 | 0 | 52* | nt | -2 | -2 | 7 | 7
CCOc1ccc(S(=O)(=O)N2CCOCC2)cc1NC(=O)CN1C(=O)NC(C)(c2ccccc2)C1=O (centres undefined) | 0 | 2 | -1 | -4 | 0 | 0 | nt | nt
CC(C)c1ccc([C@@H]2O[C@H](CCc3ccccc3)CC3=C2C(=O)OC(C)(C)O3)cc1 | 2 | nt | nt | nt | nt | 5 | nt | nt
CCOC(=O)c1ccc(N2C(=O)c3n[nH]c(C)c3C2c2ccc(OC)cc2)cc1 (centres undefined) | -1 | -1 | -1 | -6 | 0 | 1 | nt | nt
CC(/C=N\NC(=O)c1cc(C)oc1C)=C\c1ccccc1 | -10 | 3 | 72* | -4 | 1 | 0 | 4 | 4
Cc1c(C)c2ccc(OCC(=O)N[C@@H](Cc3ccccc3)C(=O)O)cc2oc1=O | 8 | -5 | -2 | -1 | -2 | 0 | nt | nt
O=C1CSC(c2nn(-c3ccccc3)cc2-c2cc3ccccc3oc2=O)N1Cc1ccco1 (centres undefined) | 2 | -2 | 2 | -9 | 3 | -1 | nt | nt
COc1cc2c(=O)[nH]c3cc([N+](=O)[O-])ccc3c2cc1[N+](=O)[O-] | 99* | 4 | 76* | nt | 3 | 38 | -3 | -5
CC1=C(C(=O)Nc2ccccc2)C(c2ccc(C)o2)n2c(s/c(=C/c3ccccc3)c2=O)=N1 (centres undefined) | -7 | 18 | 84* | 1 | 1 | 1 | 3 | 0
CCN(CC)C(=O)[C@H]1C[C@H](CC(=O)NC(C)(C)C)C(=O)N2CCc3c([nH]c4cc(CCC(=O)N(C)C)ccc34)[C@]12C | 2 | 2 | 2 | 9 | 0 | -3 | nt | nt
CCOC(=O)c1cc(C)sc1/N=C/C1C(=O)CC(C)(C)CC1=O | -10 | -4 | 1 | -2 | 3 | 0 | nt | nt
CCCN(CC(=O)Nc1ccccc1OC)C(=O)c1ccc(S(=O)(=O)Nc2ccccc2)cc1 | -4 | 3 | 62* | -4 | -2 | -1 | 1 | -8
O=c1c2c([nH]c3ccccc13)C(=C1CCCC1)CC2 | 28 | 13 | 92* | 7 | 10 | 59* | 7 | 4
Cc1cc(/C=C2/C(=N)N3C(c4ccccc4)=CSC3=NC2=O)c(C)n1-c1ccccc1 | 1 | 31 | -4 | -12 | -1 | 3 | nt | nt
Cc1c(NC(=O)C(C)C)cccc1-c1nc2ncccc2o1 | -1 | 1 | 1 | 0 | -3 | -1 | nt | nt
Cc1nnc(NC(=O)c2cc(-c3ccco3)nc3ccccc23)s1 | 25 | -4 | 96* | nt | 21 | 27 | 18 | 1
Nc1nnnn1/N=C/c1ccccc1OCc1ccc(Cl)cc1Cl | 0 | 14 | 52* | -6 | -3 | 1 | 7 | 5
COc1cccc(N2CCN(CC(=O)NC(=O)NCc3ccco3)CC2)c1 | 7 | -11 | 50* | 9 | 0 | 14 | 8 | -1
CCNc1nc(NCC)nc(C(=O)NN)n1 | -2 | -3 | 91* | -4 | 0 | -1 | 5 | 6
Nc1nc(N)nc(-c2ccc(Cl)c(Cl)c2)n1 | 0 | -2 | -7 | -4 | -4 | -1 | nt | nt
Cc1c(C(=O)N2CCN(CC(=O)Nc3ccccc3Cl)CC2)oc2ccc(Br)cc12 | 3 | 2 | -5 | -6 | -1 | 6 | nt | nt
COC(=O)C1=C(O)/C(=C\c2ccc(CNC(=O)C(=O)Nc3ccc(C)c(C)c3)o2)N=C1C | 11 | 18 | 86* | -1 | 4 | 8 | 6 | 11
Clc1cccc(Cl)c1Cn1cnc2c(NCc3ccco3)ncnc21 | -3 | -7 | -2 | 2 | 0 | 4 | nt | nt
COc1ccc(CNC(=O)C2CCC(=O)N(CCCN3CCCC3=O)C2)c(OC)c1 (centres undefined) | 3 | -3 | 2 | -3 | -1 | -2 | nt | nt
Cc1c(N=C/C=C2\N(C)c3ccccc3C2(C)C)c(=O)n(-c2ccccc2)n1C | -18 | 4 | 0 | -3 | 0 | -1 | nt | nt
SMILES | SUMO1-SIM PPI | Rpn11 inh | DNMT1 inh | Scp1 inh | STEP inh | LMPTP block | DNMT1 confirm | DNMT1 interf | others
COc1cc(OC)cc(C(=O)NC(C(=O)OCn2nnc3ccccc3c2=O)C(C)C)c1 (centres undefined) | -4 | 3 | 87* | -5 | 0 | -1 | 5 | 3
Cc1cc(SCc2ccc([N+](=O)[O-])cc2)nc(=O)[nH]1 | -17 | -1 | 52* | 30 | 2 | 8 | 2 | -1
Cc1csc(=O)n1CC(=O)OC(C)C(=O)Nc1ccc(N(C)C)cc1 (centres undefined) | 2 | -5 | -3 | 3 | 1 | 1 | nt | nt
COc1cc([C@@H]2OC[C@@H]3[C@H]2CO[C@@H]3c2ccc3c(c2)OCO3)ccc1O | 3 | -6 | 7 | -6 | 1 | -1 | nt | nt
COc1cc(/C=C/C=C2/CC/C(=C/C=C/c3ccc(O)c(OC)c3)C2=O)ccc1O | 11 | nt | 90* | 39 | -8 | 13 | 27 | 0 | Beacon interf DR=>99
COc1ccc(Cl)cc1C(=O)NNC(=O)CSc1nnnn1C | 2 | -1 | -5 | -8 | -1 | -1 | nt | nt
O=C(Nc1cccc(S(=O)(=O)NC2=NCCC2)c1)c1cc(-c2ccco2)nc2ccccc12 | 23 | nt | 99* | 90* | 6 | 61* | 56* | -2 | Beacon interf DR=>99
COc1ccccc1N=c1scc(-c2ccc3c(c2)NC(=O)CO3)n1CC1CCCO1 (centres undefined) | 3 | 6 | -4 | -2 | -2 | 5 | nt | nt
O=C1c2ccc([N+](=O)[O-])cc2C(=O)N1Cc1cccnc1 | -32 | -4 | 2 | -6 | 0 | 1 | nt | nt
O=C(Nc1ccc2oc(-c3ccccc3F)nc2c1)c1cncc(Br)c1 | 0 | 9 | 62* | 47 | 14 | 32 | 2 | 2
CN(C=[N+](C)C)c1cccc2c1C(=O)c1ccccc1C2=O | -18 | -83 | 62* | 2 | -4 | -1 | 5 | 6
Cc1ccc(NC(=O)CCNCc2ccco2)cc1S(=O)(=O)N(C)C | 0 | 2 | -1 | -10 | 0 | -1 | nt | nt
